Assay outcomes (PubChem)
Only some compounds are listed: those with a hit (about 3.5% of all), similar ones and a draw of the others.
MrgX1 antag: antagonists of human MrgX1 receptor. Q96LB2. B-score at 10 µM. MRGX1-HEK293 calcium flux, Fluo-4, BAM8-22 antagonism; active compounds read low. 1.3% of 310,000 active. AID 588676;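 active = calcium-response B-score plate-corrected more than 3 library SD below zero, starting fluorescence within 5 deviations, no agonist response on first addition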;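 also: peak minus trough fluorescence over baseline after final BAM8-22 challenge near maximal dose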
Target sequence (Q96LB2 whole entry, looked up): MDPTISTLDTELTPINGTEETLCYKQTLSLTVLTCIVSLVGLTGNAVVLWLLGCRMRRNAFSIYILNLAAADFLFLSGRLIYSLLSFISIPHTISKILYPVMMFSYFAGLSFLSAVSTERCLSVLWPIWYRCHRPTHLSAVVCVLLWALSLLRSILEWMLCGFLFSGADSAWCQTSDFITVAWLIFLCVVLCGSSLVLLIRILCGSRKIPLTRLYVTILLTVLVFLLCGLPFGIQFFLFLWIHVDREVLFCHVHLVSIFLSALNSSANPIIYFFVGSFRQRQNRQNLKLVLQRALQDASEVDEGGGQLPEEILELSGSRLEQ
MrgX1 agonist: activates human MrgX1 receptor signaling. Q96LB2. MrgX1-HEK293 cells, Fluo-4 calcium fluorescence, agonist mode; active compounds read high. B-score at 10 µM. 0.44% of 310,000 active;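 active = calcium response B-score plate-corrected fluorescence ratio at least 3 library SD, with starting fluorescence B-score inside 5 SD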
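Material – MrgX1-expressing HEK293 cells · Input – 15,000 cells seeded per well · Dosing – compound as first of three additions · Times – overnight seeding, then 1 h dark dye loading · Measured by – kinetic Fluo-4 NW fluorescence of intracellular calcium · Read-out – B-scored fluorescence response ratio · Benchmarks – positive and negative control wells on each plate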
RGS4 pot: potentiators or activators of RGS4. HEK293 M3R/inducible RGS4, carbachol calcium flux Fluo4; active compounds read low. B-score at 10 µM. 0.92% of 310,000 active;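 active = B-score of the integrated calcium signal more than 4 SD below the library mean, with starting fluorescence not abnormally high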;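 also: negative B-score means reduced calcium response which marks RGS4 activation or potentiation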
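test system = HEK293 cells with stable M3R and inducible RGS4 | schedule = recording 10 s baseline at 1 Hz, 100 s post-agonist | technique = Fluo4-AM (2 µM) calcium-flux fluorescence, kinetic read | measure = Agonist-evoked peak-minus-minimum fluorescence over baseline, integrated ratio, B score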
MrgX1 allo act: allosterically activates human MrgX1 receptor signaling; B-score at 10 µM; 0.63% of 310,000 active; Q96LB2; MrgX1-HEK293, Fluo-4 calcium flux, FDSS; active compounds read high;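 active = plate-corrected calcium response at least 3 library SD above typical, normal starting fluorescence, not activating the receptor alone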;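 also: compound read alongside a low EC10 to EC30 dose of BAM8-22 agonist; peak minus trough fluorescence over baseline measured at the second addition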
RGS4 block: inhibitors of human RGS4. P49798. HEK293 M3R/RGS4 inducible, Fluo-4 calcium flux; active compounds read high; triggered by carbachol at its EC20. B-score at 10 µM. 0.45% of 310,000 active;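 active = B-score, a plate-corrected calcium signal, over three deviations above library mean, with baseline fluorescence within five deviations of library mean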;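 also: RGS4 expression induced by doxycycline in cells with stable M3 receptor; B-score is computed from the integrated fluorescence ratio over baseline after carbachol; higher B-score means a larger calcium signal and so more RGS4 inhibition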
Target sequence (P49798 whole entry, looked up): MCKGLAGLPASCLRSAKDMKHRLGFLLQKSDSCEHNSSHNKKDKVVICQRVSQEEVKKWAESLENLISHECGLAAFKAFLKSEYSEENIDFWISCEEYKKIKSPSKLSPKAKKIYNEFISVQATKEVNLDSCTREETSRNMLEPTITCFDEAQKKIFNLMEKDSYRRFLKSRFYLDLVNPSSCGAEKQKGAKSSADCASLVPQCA
RGS4 activ val: confirmation of RGS4 activators. shares compounds with RGS4 pot. HEK293 M3R/RGS4 inducible, carbachol calcium flux Fluo4. inhibition, % at 10 µM. 89% of 1,100 active. AID 602282;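 active = inhibition above 3 SD of the buffer control wells, cut at about 41% in these data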;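 also: signal is the integrated peak-minus-minimum Fluo4 fluorescence over baseline ratio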
M3R Ca counter: RGS4 activator counter-screen hit in non-induced cells. shares compounds with RGS4 pot. HEK293 M3R non-induced RGS4, Fluo4 calcium flux; after carbachol challenge at its EC90. inhibition, % at 10 µM. 82% of 1,100 active. AID 602283;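 active = inhibition exceeding 3 SD of buffer-only control wells, cut at about 26% in these data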;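 also: percent drop in integrated peak-minus-baseline over baseline Fluo4 ratio after carbachol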
Active calls of the source: *; i = inactive; / = not tested or not shown.

SMILES	MrgX1 antag	MrgX1 agonist	RGS4 pot	MrgX1 allo act	RGS4 block	RGS4 activ val	M3R Ca counter
Cc1ccccc1/C=C/C1=NCCN1	i	i	/	i	/	/	/
Cc1ccccc1Cc1c(C)nc2nc(SCC(=O)NCCCN3CCCCC3)nn2c1C	i	i	-9.55*	i	i	74.5*	43.3*
Cc1ccc(C(=O)N2CCN(C34CC5CC(CC(C5)C3)C4)CC2)o1	i	i	i	i	i	/	/
Nc1nc(CN2CCN(Cc3ccc4c(c3)OCO4)CC2)nc(Nc2ccccc2)n1	i	i	i	i	i	/	/
C/C(N)=C(/C#N)C(=O)COC(=O)c1ccccc1Oc1ccccc1	i	i	i	i	i	/	/
S=C1N(c2ccccc2)C(c2ccc(Br)cc2)N2CCCN12 (configuration not stated)	i	i	-10.7*	i	i	94.0*	90.3*
Cc1cccc(C)c1NC(=O)CSc1cc(C(=O)c2nccn2C)c2ccccc2n1	i	i	i	i	i	/	/
CCN1C(=O)[C@H]2[C@@H](c3ccc(-c4ccccc4)cc3)N3CCCC[C@@]3(C(=O)OC)[C@H]2C1=O	i	i	i	i	i	/	/
N#Cc1ccccc1Cn1cc(/C=N/Nc2ccc([N+](=O)[O-])cn2)c2ccccc21	-6.2*	i	-10.9*	i	i	78.0*	83.8*
CN(C)C(=O)CSc1nnc(-c2cc(-c3cccs3)nc3ccccc23)o1	i	i	-8.28*	i	i	76.0*	45.3*
O=c1cc(-c2ccccc2)c2ccc(O)c(CN3CCCCC3)c2o1	i	i	i	i	i	/	/
On1nnc2c3ccccc3c3ccccc3c21	i	i	i	i	i	/	/
COc1ccc(C2NC(=O)NC(O)(C(F)(F)F)C2C(=O)c2ccc(F)cc2)cc1 (configuration not stated)	i	i	-8.78*	i	i	92.0*	83.3*
O=C(CN1CCCC1)N1c2ccccc2C=Cc2ccccc21	i	i	-10.3*	i	i	82.0*	40.8*
Cc1cc(C)n(-c2ccc(C(=O)Nc3ccc(C)c(S(=O)(=O)N4CCOCC4)c3)cc2)n1	i	i	-8.11*	i	i	89.0*	57.3*
O=C(NNC(=O)c1csc(N2CCOCC2)n1)c1cccnc1	i	i	i	i	i	/	/
CCOC(=O)Nc1ccc2c(c1)N(C(=O)C(C)N1CCCC1)c1ccccc1CC2 (configuration not stated)	i	i	-7.89*	i	i	85.5*	83.8*
CN(CC(=O)Nc1ccccc1Sc1ccccc1)C1CCCCC1	i	i	-8.22*	i	i	94.0*	88.8*
O=C(CCc1ccccc1)NNC(=O)c1ccc(Cl)cc1	i	i	i	i	i	/	/
Cc1cc(NC(=O)CC#N)n(-c2ccccc2)n1	i	i	i	i	i	/	/
CC(C)(C)N1C(=O)c2ccccc2NC(=O)N1Cc1ccccc1	i	i	i	i	i	/	/
CC(O)CN(C)CC/C=C1/c2ccccc2CSc2ccccc21 (configuration not stated)	i	i	-7.86*	i	i	73.0*	83.8*
c1ccc(Nc2ccc3c4c(cccc24)CC3)cc1	i	i	i	i	i	/	/
CCOC(=O)N1CCN(c2ccnc3cc(Cl)ccc23)CC1	i	i	-13*	i	i	92.0*	94.8*
CC1(C)CC(=O)c2c(O)c(-c3ccccc3)c(=O)n(-c3ccccc3)c2C1	i	i	i	i	i	/	/
SMILES	MrgX1 antag	MrgX1 agonist	RGS4 pot	MrgX1 allo act	RGS4 block	RGS4 activ val	M3R Ca counter
Cc1nnc(N/N=C/c2ccc(-c3ccc(Br)cc3)o2)n1N	i	i	i	i	i	/	/
O=C(c1ccc2c(c1)OCO2)C1CCCN(Cc2ccccc2OC(F)F)C1 (configuration not stated)	i	i	-7.7*	i	i	72.5*	29.8*
COc1ccc(C(=O)NCC(O)COc2ccc(C(C)(C)C)cc2)cc1[N+](=O)[O-] (configuration not stated)	i	i	i	i	i	/	/
Cc1cc(Cl)c2oc(C(=O)N(C)CC3CCOCC3)c(C)c2c1	i	i	i	i	i	/	/
O=C(NN1C(=O)C2C3C=CC(C3)C2C1=O)c1ccccc1 (configuration not stated)	i	i	i	i	i	/	/
COCCCn1c(=O)c2ccccc2n(CC(=O)Nc2ccc3c(c2)OCCO3)c1=O	i	i	i	i	i	/	/
CCCN(c1ccc(OCC)cc1)S(=O)(=O)c1ccc2c(c1)NC(=O)CO2	i	i	i	i	i	/	/
CC(C)Cn1c(-c2csc3c2CCCC3)n[nH]c1=S	i	i	-8.03*	i	i	93.5*	66.8*
CCc1ccccc1N(CC(=O)NC(C)C)C(=O)CCC(=O)Nc1nccs1	i	i	i	i	i	/	/
CCN(CC)CCCNC(=O)c1cc2c(Cl)nc3ccccc3c2s1	i	i	-7.7*	i	i	68.0*	83.8*
CCOC(=O)c1ccc(CNCc2ccccc2)cc1	i	i	-12*	i	i	87.0*	28.8*
CC(C)c1cc(C(=O)N2CCCC(N3CCN(c4ccc(F)cc4)CC3)C2)no1 (configuration not stated)	i	i	i	i	i	/	/
Cc1ccc(F)cc1NC(=S)NCCc1ccccc1	i	i	i	i	i	/	/
COc1[nH]c(/N=C/c2ccccc2)c(C#N)c1C#N	i	i	-8.37*	i	i	0.0	0.0
O=C(Nc1ccc(Oc2ccccc2)nc1)C1CCCCN1Cc1ccc(O)cc1 (configuration not stated)	i	i	-8.16*	i	i	74.0*	28.3*
COc1ccccc1C(=O)Nc1nc(-c2ccc3c(c2)OCCO3)cs1	i	i	-8.77*	i	i	88.5*	62.3*
CCOC(=O)c1cc2cc(OCc3ccccc3)ccc2nc1C	i	i	-10.6*	i	i	78.0*	76.3*
